pIC50, pKi: −log10 of the molar value. The source made the active and inactive calls. No cut-off for these calls is given here.
Legend:
[1] = (§1) Displacement of [125I]-Sar1,Ile8-angiotensin 2 from AT1 receptor in Sprague-Dawley rat vascular smooth muscle cells after 150 mins by gamma counting analysis
Method in brief: (§2)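 Competition radioligand binding to the AT1 receptor was run on vascular smooth muscle cells with [125I]-AII as the labelled ligand. Affinity is reported as IC50 and Ki, given as ± SEM.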

Rattus norvegicus [2] = species on record: Rattus norvegicus; assay: as §1; method in brief: as §2
Rattus norvegicus [3] = assay: Antihypertensive activity in SHR rat assessed as reduction in mean blood pressure at 5 mg/kg, po measured upto 24 hrs post dosing; format: functional, organism-based
Method in brief: (§3)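 Spontaneously hypertensive rats received test agents orally at 5 or 10 mg/kg, with losartan and telmisartan at 10 mg/kg as references. Mean blood pressure was tracked for over 24 h after dosing and compared with a negative control group. Significance versus control was set at p<0.05 and p<0.01.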

Rattus norvegicus [4] = assay: Antihypertensive activity in SHR rat assessed as reduction in mean blood pressure at 10 mg/kg, po measured upto 24 hrs post dosing; format: functional; method in brief: as §3
Rattus norvegicus [5] = assay: Antihypertensive activity in po dosed SHR rat assessed as reduction in mean blood pressure measured upto 24 hrs post dosing; format: functional, organism-based
Method in brief: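 In spontaneously hypertensive rats, test compounds were given orally at 5 and 10 mg/kg, with losartan and telmisartan references at 10 mg/kg. Mean blood pressure was followed over time to beyond 24 h post-dose and compared with a negative control group. Significance was set at p<0.05 and p<0.01.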

Rattus norvegicus [6] = assay: Antihypertensive activity in SHR rat assessed as reduction in mean blood pressure at 10 mg/kg, po measured after 6 hrs post dosing; format: functional; method in brief: as §3
[7] = Acute toxicity in ICR mouse assessed as mortality at 307.20 mg/kg, ig administered daily for 2 weeks measured during compound dosing; format: organism-based; conditions: in vivo, po, 307.2 mg/kg
Method in brief: (§4)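 Mice were given single-compound dose groups of 307.20, 384.00, 480.00, 600.00, 750.00 and 937 mg/kg. Body weight of survivors was checked after 2 weeks. Mortality (%) was scored per dose group, and LD50 with 95% confidence interval was derived from log(dose) versus mortality.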

[8] = Acute toxicity in ICR mouse assessed as mortality at 384 mg/kg, ig administered daily for 2 weeks measured during compound dosing; format: organism-based; conditions: in vivo, po; method in brief: as §4
[9] = Acute toxicity in ICR mouse assessed as mortality at 480 mg/kg, ig administered daily for 2 weeks measured during compound dosing; format: organism-based; conditions: in vivo, po; method in brief: as §4
[10] = Acute toxicity in ICR mouse assessed as mortality at 600 mg/kg, ig administered daily for 2 weeks measured during compound dosing; format: organism-based; conditions: in vivo, po; method in brief: as §4
[11] = Acute toxicity in ICR mouse assessed as mortality at 750 mg/kg, ig administered daily for 2 weeks measured during compound dosing; format: organism-based; conditions: in vivo, po; method in brief: as §4
[12] = Acute toxicity in ICR mouse assessed as mortality at 937 mg/kg, ig administered daily for 2 weeks measured during compound dosing; format: organism-based; conditions: in vivo, po; method in brief: as §4
[13] = Acute toxicity in intragastrically dosed ICR mouse assessed as mortality administered daily for 2 weeks measured during compound dosing; format: organism-based; conditions: in vivo, po; method in brief: as §4
Mus musculus [14] = assay: Acute toxicity in ICR mouse assessed as skin changes at 307.20 mg/kg, ig administered daily for 2 weeks measured during compound dosing; format: organism-based; conditions: in vivo, po, 307.2 mg/kg, 336 h; method in brief: as §4
Mus musculus [15] = assay: Acute toxicity in ICR mouse assessed as skin changes at 384 mg/kg, ig administered daily for 2 weeks measured during compound dosing; format: organism-based; conditions: in vivo, po, 336 h; method in brief: as §4
Mus musculus [16] = assay: Acute toxicity in ICR mouse assessed as mobility at 307.20 mg/kg, ig administered daily for 2 weeks measured during compound dosing; format: organism-based; conditions: in vivo, po, 307.2 mg/kg, 336 h; method in brief: as §4
Mus musculus [17] = assay: Acute toxicity in ICR mouse assessed as mobility at 384 mg/kg, ig administered daily for 2 weeks measured during compound dosing; format: organism-based; conditions: in vivo, po, 336 h; method in brief: as §4
Mus musculus [18] = assay: Acute toxicity in ICR mouse assessed as aggressiveness at 307.20 mg/kg, ig administered daily for 2 weeks measured during compound dosing; format: organism-based; conditions: in vivo, po, 307.2 mg/kg, 336 h; method in brief: as §4
Mus musculus [19] = assay: Acute toxicity in ICR mouse assessed as aggressiveness at 384 mg/kg, ig administered daily for 2 weeks measured during compound dosing; format: organism-based; conditions: in vivo, po, 336 h; method in brief: as §4
Mus musculus [20] = assay: Acute toxicity in ICR mouse assessed as respiratory movements at 307.20 mg/kg, ig administered daily for 2 weeks measured during compound dosing; format: organism-based; conditions: in vivo, po, 307.2 mg/kg, 336 h; method in brief: as §4
Mus musculus [21] = assay: Acute toxicity in ICR mouse assessed as respiratory movements at 384 mg/kg, ig administered daily for 2 weeks measured during compound dosing; format: organism-based; conditions: in vivo, po, 336 h; method in brief: as §4
Mus musculus [22] = assay: Acute toxicity in ICR mouse assessed as change in body weight at 307.20 to 937 mg/kg, ig administered daily for 2 weeks during compound dosing; format: organism-based; conditions: in vivo, po, 336 h; method in brief: as §4
Mus musculus [23] = assay: Acute toxicity in ICR mouse assessed as obvious untoward reaction at 307.20 to 937, ig administered daily for 2 weeks during compound dosing; format: organism-based; conditions: in vivo, po, 336 h; method in brief: as §4
Mus musculus [24] = assay: Acute toxicity in ICR mouse assessed as pathological changes in organs and tissues at 307.20 to 937, ig administered daily for 2 weeks measured on fifteenth day; format: organism-based; conditions: in vivo, po, 336 h
Mus musculus [25] = assay: Acute toxicity in ICR mouse assessed as hyperthyroidism at 480 to 937 mg/kg, ig administered daily for 2 weeks measured after 6 hrs post last dose; conditions: in vivo, po

With CCCc1nc2c(C)cc(-c3ccccn3)cc2n1Cc1cccc2c1ccn2-c1ccccc1C(=O)O the pIC50 [1] was 8.33, the pKi [1] was 8.47 and the Activity (Rattus norvegicus [2]) was “Dose-dependent effect”. The Activity (Rattus norvegicus [3]) was “Active” and the Activity (Rattus norvegicus [4]) was “Active”.
In the case of CCCc1nc2c(C)cc(-c3nc4ccccc4n3C)cc2n1Cc1ccc2c(ccn2-c2ccccc2C(=O)O)c1, the pIC50 [1] was 8.42, the pKi [1] was 8.63 and the Activity (Rattus norvegicus [2]) was “Dose-dependent effect”. For the same compound, the Activity (Rattus norvegicus [3]) was “Active” and the Activity (Rattus norvegicus [4]) was “Active”.
In the case of Cc1cc(-c2nc3ccccc3n2C)cc2c1nc(C)n2Cc1cccc2c1ccn2-c1ccccc1C(=O)O, the pIC50 [1] was 8.13, the pKi [1] was 8.33 and the Activity (Rattus norvegicus [2]) was “Dose-dependent effect”. The Activity (Rattus norvegicus [3]) was “inactive” and the Activity (Rattus norvegicus [4]) was “inactive”.
In the case of CCCCc1nc(Cl)c(CO)n1Cc1ccc(-c2ccccc2-c2nnn[nH]2)cc1 [LOSARTAN], the pIC50 [1] was 7.70, the pKi [1] was 7.88 and the Activity (Rattus norvegicus [2]) was “Dose-dependent effect”. The Activity (Rattus norvegicus [4]) was 43 mmHg.
For CCCCCc1nc2c(C)cc(-c3nc4ccccc4n3C)cc2n1Cc1cccc2c1ccn2-c1ccccc1C(=O)O, the pIC50 [1] was 7.95, the pKi [1] was 8.15 and the Activity (Rattus norvegicus [2]) was “Dose-dependent effect”. The Activity (Rattus norvegicus [3]) was “inactive” and the Activity (Rattus norvegicus [4]) was “inactive”.
For CCc1nc2c(C)cc(-c3nc4ccccc4n3C)cc2n1Cc1ccc2c(ccn2-c2ccccc2C(=O)O)c1, the pIC50 [1] was 7.88, the pKi [1] was 8.09 and the Activity (Rattus norvegicus [2]) was “Dose-dependent effect”. The Activity (Rattus norvegicus [3]) was “inactive” and the Activity (Rattus norvegicus [4]) was “inactive”.
With CCc1nc2c(C)cc(-c3nc4ccccc4n3C)cc2n1Cc1cccc2c1ccn2-c1ccccc1C(=O)O the pIC50 [1] was 8.74, the pKi [1] was 8.94 and the Activity (Rattus norvegicus [2]) was “Dose-dependent effect”. For the same compound, the Activity (Rattus norvegicus [3]) was “Active” and the Activity (Rattus norvegicus [4]) was “Active”.
With CCCCc1nc2c(C)cc(-c3nc4ccccc4n3C)cc2n1Cc1cccc2c1ccn2-c1ccccc1C(=O)O the pIC50 [1] was 8.58, the pKi [1] was 8.79 and the Activity (Rattus norvegicus [2]) was “Dose-dependent effect”. The Activity (Rattus norvegicus [3]) was “inactive” and the Activity (Rattus norvegicus [4]) was “inactive”.
With CCc1nc2c(C)cc(-c3ccccn3)cc2n1Cc1cccc2c1ccn2-c1ccccc1C(=O)O the pIC50 [1] was 8.45, the pKi [1] was 8.59 and the Activity (Rattus norvegicus [2]) was “Dose-dependent effect”. The Activity (Rattus norvegicus [3]) was “Active” and the Activity (Rattus norvegicus [4]) was “Active”.
In the case of CCCc1nc2c(C)cc(-c3ccccn3)cc2n1Cc1ccc2c(ccn2-c2ccccc2C(=O)O)c1, the pIC50 [1] was 8.49, the pKi [1] was 8.63 and the Activity (Rattus norvegicus [2]) was “Dose-dependent effect”. It also gave an Activity (Rattus norvegicus [4]) of 43 mmHg.
In the case of CCCc1nc2c(C)cc(-c3nc4ccccc4n3C)cc2n1Cc1ccc(-c2ccccc2C(=O)O)cc1 [TELMISARTAN], the pIC50 [1] was 8.42, the pKi [1] was 8.56 and the Activity (Rattus norvegicus [2]) was “Dose-dependent effect”. The Activity (Rattus norvegicus [4]) was “Active”.
With Cc1cc(-c2nc3ccccc3n2C)cc2c1nc(C)n2Cc1ccc2c(ccn2-c2ccccc2C(=O)O)c1 the pIC50 [1] was 8.08, the pKi [1] was 8.29 and the Activity (Rattus norvegicus [2]) was “Dose-dependent effect”. The Activity (Rattus norvegicus [4]) was 44 mmHg.
In the case of CCc1nc2c(C)cc(-c3ccccn3)cc2n1Cc1ccc2c(ccn2-c2ccccc2C(=O)O)c1, the pIC50 [1] was 8.93, the pKi [1] was 9.08 and the Activity (Rattus norvegicus [2]) was “Dose-dependent effect”. For the same compound, the Activity (Rattus norvegicus [4]) was 42 mmHg.
In the case of CCCc1nc2c(C)cc(-c3nc4ccccc4n3C)cc2n1Cc1cccc2c1ccn2-c1ccccc1-c1nnn[nH]1, the pIC50 [1] was 8.47, the pKi [1] was 8.67 and the Activity (Rattus norvegicus [2]) was “Dose-dependent effect”. For the same compound, the Activity (Rattus norvegicus [3]) was “Active” and the Activity (Rattus norvegicus [4]) was “Active”.
For CCCCc1nc2c(C)cc(-c3nc4ccccc4n3C)cc2n1Cc1ccc2c(ccn2-c2ccccc2C(=O)O)c1, the pIC50 [1] was 8.65, the pKi [1] was 8.86 and the Activity (Rattus norvegicus [2]) was “Dose-dependent effect”. For the same compound, the Activity (Rattus norvegicus [3]) was “Active” and the Activity (Rattus norvegicus [4]) was “Active”.
For CCCCc1nc2c(C)cc(-c3ccccn3)cc2n1Cc1cccc2c1ccn2-c1ccccc1C(=O)O, the pIC50 [1] was 8.25, the pKi [1] was 8.39 and the Activity (Rattus norvegicus [2]) was “Dose-dependent effect”. For the same compound, the Activity (Rattus norvegicus [3]) was “Active” and the Activity (Rattus norvegicus [4]) was “Active”.
In the case of CCCc1nc2c(C)cc(-c3nc4ccccc4n3C)cc2n1Cc1cccc2c1ccn2-c1ccccc1C(=O)O, the pIC50 [1] was 9.44, the pKi [1] was 9.64 and the Activity (Rattus norvegicus [2]) was “Dose-dependent effect”. For the same compound, the Activity (Rattus norvegicus [3]) was “Active”, the Activity (Rattus norvegicus [4]) was “Active” and the Activity (Rattus norvegicus [5]) was “Dose-dependent effect”. For the same compound, the Activity (Rattus norvegicus [6]) was 64 mmHg, the mortality at 336 h [7] was 0% and the mortality at 336 h [8] was 10%. The mortality at 336 h [9] was 50%, the mortality at 336 h [10] was 60% and the mortality at 336 h [11] was 90%. For the same compound, the mortality at 336 h [12] was 100%, the LD50 at 336 h [13] was 526 mg/kg and the Activity (Mus musculus [14]) was “Non-toxic”. The Activity (Mus musculus [15]) was “Non-toxic”, the Activity (Mus musculus [16]) was “Non-toxic” and the Activity (Mus musculus [17]) was “Non-toxic”. For the same compound, the Activity (Mus musculus [18]) was “Non-toxic”, the Activity (Mus musculus [19]) was “Non-toxic” and the Activity (Mus musculus [20]) was “Non-toxic”. For the same compound, the Activity (Mus musculus [21]) was “Non-toxic”, the Activity (Mus musculus [22]) was “Non-toxic” and the Activity (Mus musculus [23]) was “Non-toxic”. The Activity (Mus musculus [24]) was “Non-toxic” and the Activity (Mus musculus [25]) was “Toxic”.
With CCCCCc1nc2c(C)cc(-c3nc4ccccc4n3C)cc2n1Cc1ccc2c(ccn2-c2ccccc2C(=O)O)c1 the pIC50 [1] was 9.04, the pKi [1] was 9.17 and the Activity (Rattus norvegicus [2]) was “Dose-dependent effect”. The Activity (Rattus norvegicus [4]) was 53 mmHg.
In the case of CCCCc1nc2c(C)cc(-c3ccccn3)cc2n1Cc1ccc2c(ccn2-c2ccccc2C(=O)O)c1, the pIC50 [1] was 8.25, the pKi [1] was 8.39 and the Activity (Rattus norvegicus [2]) was “Dose-dependent effect”. The Activity (Rattus norvegicus [3]) was “inactive” and the Activity (Rattus norvegicus [4]) was “inactive”.

Reference: ChEMBL document CHEMBL3792302, “N-Phenyl indole derivatives as AT1 antagonists with anti-hypertension activities: Design, synthesis and biological evaluation” (Eur J Med Chem, 2016)
